Test results: ChEMBL document CHEMBL3997852, “Discovery of Fluorine-Containing Benzoxazinyl-oxazolidinones for the Treatment of Multidrug Resistant Tuberculosis” (ACS Med Chem Lett, 2017)
≈ marks a conversion by molar mass, not a printed value.

What was measured:
[1] = system: Mycobacterium tuberculosis; assay: Antitubercular activity against Mycobacterium tuberculosis H37Rv after 7 days by microplate alamar blue assay; format: functional; conditions: 168 h
Method in brief: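 Microplate alamar blue assay on M. tuberculosis H37Rv. The MIC is the lowest concentration that reduces fluorescence by ≥90% relative to the mean of replicate bacterium-only controls.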

[2] = system: Vero; assay: Cytotoxicity against African green monkey Vero cells assessed as growth inhibition after 48 hrs by MTT assay; format: ADME, cell-based; conditions: Chlorocebus sabaeus
[3] = Selectivity index, ratio of IC50 for African green monkey Vero cells to MIC for Mycobacterium tuberculosis H37Rv
[4] = Metabolic stability in CD1 mouse liver microsomes assessed as compound remaining at 0.1 uM in presence of NADPH after 30 mins by LC/MS method; format: ADME, microsome; conditions: read-out: Stability
[5] = AUC (0 to infinity) in Balb/c mouse at 10 mg/kg, iv measured over 24 hrs by LC/TSQ quantum access mass spectrometric method; format: ADME, organism-based; design: dose 10 mg/kg, time infinity, route intravenous; conditions: in vivo
[6] = MRT in Balb/c mouse at 10 mg/kg, iv measured over 24 hrs by LC/TSQ quantum access mass spectrometric method; format: ADME, organism-based; conditions: in vivo
[7] = system: Liver; assay: Metabolic stability in CD1 mouse liver microsomes at 0.1 uM in absence of NADPH after 30 mins by LC/MS method; format: ADME, microsome; conditions: 0.5 h
[8] = Clearance in Balb/c mouse at 10 mg/kg, iv measured over 24 hrs by LC/TSQ quantum access mass spectrometric method; format: ADME, organism-based; conditions: in vivo
[9] = Tmax in Balb/c mouse at 100 mg/kg, po measured over 24 hrs by LC/TSQ quantum access mass spectrometric method; format: ADME, organism-based; conditions: in vivo
[10] = AUC (0 to infinity) in Balb/c mouse at 100 mg/kg, po measured over 24 hrs by LC/TSQ quantum access mass spectrometric method; format: ADME, organism-based; design: dose 100 mg/kg, route oral, time infinity; conditions: in vivo
[11] = Metabolic stability in human liver microsomes assessed as compound remaining at 0.1 uM in presence of NADPH after 30 mins by LC/MS method; format: ADME, microsome; conditions: read-out: Stability
[12] = Plasma elimination half life in Balb/c mouse at 100 mg/kg, po measured over 24 hrs by LC/TSQ quantum access mass spectrometric method; format: ADME, organism-based; conditions: read-out: beta t1/2 (converted)
[13] = Plasma elimination half life in Balb/c mouse at 10 mg/kg, iv measured over 24 hrs by LC/TSQ quantum access mass spectrometric method; format: ADME, organism-based; conditions: read-out: beta t1/2 (converted)
[14] = Tmax in Balb/c mouse at 10 mg/kg, iv measured over 24 hrs by LC/TSQ quantum access mass spectrometric method; format: ADME, organism-based; conditions: in vivo
[15] = system: H9c2; assay: Inhibition of mitochondrial protein synthesis in rat H9c2 cells after 5 days by In-Cell ELISA; conditions: H9c2, 120 h
[16] = Cmax in Balb/c mouse at 100 mg/kg, po measured over 24 hrs by LC/TSQ quantum access mass spectrometric method; format: ADME, organism-based; design: dose 100 mg/kg, route oral; conditions: in vivo
[17] = system: Liver; assay: Metabolic stability in human liver microsomes at 0.1 uM in absence of NADPH after 30 mins by LC/MS method; format: ADME, microsome; conditions: 0.5 h
[18] = Cmax in Balb/c mouse at 10 mg/kg, iv measured over 24 hrs by LC/TSQ quantum access mass spectrometric method; format: ADME, organism-based; design: dose 10 mg/kg, route intravenous; conditions: in vivo
[19] = Oral bioavailability in Balb/c mouse at 100 mg/kg measured over 24 hrs by LC/TSQ quantum access mass spectrometric method; format: ADME, organism-based; conditions: in vivo
[20] = MRT in Balb/c mouse at 100 mg/kg, po measured over 24 hrs by LC/TSQ quantum access mass spectrometric method; format: ADME, organism-based; conditions: in vivo
[21] = system: HepG2; assay: Cytotoxicity against human HepG2 cells after 48 hrs by MTT assay; conditions: HepG2, 48 h
[22] = Elimination half life in CD1 mouse at 10 mg/kg, po measured over 24 hrs by HPLC/MS/MS method; format: ADME, organism-based; conditions: in vivo, read-out: beta t1/2

Structure (SMILES)	MIC90 [1]	IC50 [2]	selectivity ratio [3]	other results
CO[C@H]1/C=C/O[C@@]2(C)Oc3c(C)c(O)c4c(O)c(c(/C=N/N5CCN(C)CC5)c(O)c4c3C2=O)NC(=O)/C(C)=C\C=C\[C@H](C)[C@H](O)[C@@H](C)[C@@H](O)[C@@H](C)[C@H](OC(C)=O)[C@@H]1C [RIFAMPIN]	0.057 µg/mL (≈ 0.0693 µM)	–	–	–
O=C(NC[C@@H]1OC(=O)N2c3cc(F)c(C4=CCN(CCO)CC4)cc3OC[C@@H]12)C1CC1	0.473 µg/mL (≈ 1.1 µM)	> 64 µg/mL	135	–
O=C(NC[C@@H]1OC(=O)N2c3cc(F)c(C4=CCN(CCO)CC4)cc3OC[C@@H]12)C1CCC1	1.1 µg/mL (≈ 2.48 µM)	> 64 µg/mL	58	–
CC(=O)NC[C@@H]1OC(=O)N2c3cc(F)c(C4=CCN(C(=O)[C@@H]5CCCO5)CC4)cc3OC[C@@H]12	5.53 µg/mL (≈ 12 µM)	–	–	–
COC(=O)NC[C@@H]1OC(=O)N2c3cc(F)c(C4=CCN(C(=O)CO)CC4)cc3OC[C@@H]12	0.999 µg/mL (≈ 2.29 µM)	> 64 µg/mL	64	–
CC(=O)NC[C@@H]1OC(=O)N2c3cc(F)c(C4CCN(C(=O)CO)CC4)cc3OC[C@@H]12	3.81 µg/mL (≈ 9.05 µM)	> 64 µg/mL	17	–
CCC(=O)N1CC=C(c2cc3c(cc2F)N2C(=O)O[C@@H](CNC(C)=O)[C@@H]2CO3)CC1	6.36 µg/mL (≈ 15.2 µM)	–	–	–
CC(=O)NC[C@@H]1OC(=O)N2c3cc(F)c(C4=CCN(C(=O)[C@@H]5CCCN5)CC4)cc3OC[C@@H]12.Cl	7.12 µg/mL	–	–	–
O=C1O[C@@H](CNc2ccon2)[C@@H]2COc3cc(C4=CCN(CCO)CC4)c(F)cc3N12	0.98 µg/mL (≈ 2.28 µM)	> 64 µg/mL	65	–
O=C(CO)N1CC=C(c2cc3c(cc2F)N2C(=O)O[C@@H](Cn4ccnn4)[C@@H]2CO3)CC1	10.9 µg/mL (≈ 25.4 µM)	–	–	–
O=C(NC[C@@H]1OC(=O)N2c3cc(F)c(C4=CCN(C(=O)CO)CC4)cc3OC[C@@H]12)C1CC1	1.87 µg/mL (≈ 4.19 µM)	> 64 µg/mL	34	–
O=C1O[C@@H](CNC(=O)C(F)(F)F)[C@@H]2COc3cc(C4=CCN(CCO)CC4)c(F)cc3N12	1.92 µg/mL (≈ 4.17 µM)	> 64 µg/mL	33	–
CC(=O)NC[C@@H]1OC(=O)N2c3cc(F)c(C4=CCN(C(=O)C5CC5)CC4)cc3OC[C@@H]12	6.4 µg/mL (≈ 14.9 µM)	–	–	–
O=C1O[C@@H](Cn2ccnn2)[C@@H]2COc3cc(C4=CCN(CCO)CC4)c(F)cc3N12	7.96 µg/mL (≈ 19.2 µM)	–	–	–
CC(=O)NC[C@@H]1OC(=O)N2c3cc(F)c(C4=CCN(C(=O)CN)CC4)cc3OC[C@@H]12.Cl	0.732 µg/mL	> 64 µg/mL	87	–
O=C(CO)N1CC=C(c2cc3c(cc2F)N2C(=O)O[C@@H](COc4ccon4)[C@@H]2CO3)CC1	> 32 µg/mL	–	–	–
NNC(=O)c1ccncc1 [ISONIAZID]	0.037 µg/mL (≈ 0.27 µM)	–	–	–
CC(=O)NC[C@@H]1OC(=O)N2c3cc(F)c(C4=CCN(C(=O)[C@@H](O)CO)CC4)cc3OC[C@@H]12	0.483 µg/mL (≈ 1.07 µM)	> 64 µg/mL	133	–
O=C(NC[C@@H]1OC(=O)N2c3cc(F)c(C4=CCN(C(=O)CO)CC4)cc3OC[C@@H]12)C1CCC1	1.68 µg/mL (≈ 3.66 µM)	> 64 µg/mL	39	–
O=C([C@@H](O)CO)N1CC=C(c2c(F)cc(N3C[C@H](COc4ccon4)OC3=O)cc2F)CC1 [POSIZOLID]	1.02 µg/mL (≈ 2.2 µM)	> 64 µg/mL	62	–
CC(=O)NC[C@@H]1OC(=O)N2c3cc(F)c(C4=CCN(CCO)CC4)cc3OC[C@@H]12	0.578 µg/mL (≈ 1.43 µM)	> 64 µg/mL	111	–
CC(=O)NC[C@@H]1OC(=O)N2c3ccc(C4=CCN(CCO)CC4)cc3OC[C@@H]12	2.65 µg/mL (≈ 6.83 µM)	26.8 µg/mL (≈ 69.1 µM)	10	–
O=C(CO)N1CC=C(c2cc3c(cc2F)N2C(=O)O[C@@H](CNc4ccon4)[C@@H]2CO3)CC1	1.04 µg/mL (≈ 2.35 µM)	> 64 µg/mL	61	–
O=C(CO)N1CC=C(c2cc3c(cc2F)N2C(=O)O[C@@H](CNC(=O)C(F)(F)F)[C@@H]2CO3)CC1	1.16 µg/mL (≈ 2.45 µM)	> 64 µg/mL	55	–
CC(=O)NC[C@@H]1OC(=O)N2c3cc(F)c(C4=CCN(C(=O)CO)CC4)cc3OC[C@@H]12	0.391 µg/mL (≈ 0.932 µM)	> 64 µg/mL	–	remaining at 0.5 h, 0.1 µM [4]: 102%; AUC(0-inf) [5]: 12000 ng·h/mL; MRT [6]: 2.54 h; Stability [7]: Stable; clearance [8]: 13.9 mL/min/kg; Tmax [9]: 2 h; AUC(0-inf) [10]: 122000 ng·h/mL; remaining at 0.5 h, 0.1 µM [11]: 103%; half-life [12]: 4.22 h; half-life [13]: 8.23 h; Tmax [14]: 1.8 min; IC50 [15]: 9.19 µM; Cmax [16]: 30000 ng/mL; Stability [17]: Stable; Cmax [18]: 11400 ng/mL; bioavailability [19]: 102%; MRT [20]: 4.12 h; IC50 [21]: > 64 µg/mL
CC(=O)NC[C@@H]1OC(=O)N2c3cc(F)c(C4=CCN(C(=O)C5CCCC5)CC4)cc3OC[C@@H]12	7.94 µg/mL (≈ 17.4 µM)	–	–	–
COC(=O)NC[C@@H]1OC(=O)N2c3cc(F)c(C4=CCN(CCO)CC4)cc3OC[C@@H]12	2.22 µg/mL (≈ 5.27 µM)	57.4 µg/mL (≈ 136 µM)	26	–
CC(=O)NC[C@@H]1OC(=O)N2c3ccc(C4=CCN(C(=O)CO)CC4)cc3OC[C@@H]12	0.725 µg/mL (≈ 1.81 µM)	13.8 µg/mL (≈ 34.3 µM)	19	–
CC(=O)NC[C@@H]1OC(=O)N2c3cc(F)c(C4CCN(CCO)CC4)cc3OC[C@@H]12	14.6 µg/mL (≈ 35.8 µM)	–	–	–
CC(=O)NC[C@H]1CN(c2ccc(N3CCOCC3)c(F)c2)C(=O)O1 [LINEZOLID]	0.304 µg/mL (≈ 0.901 µM)	> 64 µg/mL	197	half-life [22]: < 1 h; IC50 [15]: 8.71 µM
